Laboratory results reported in ChEMBL document CHEMBL4261657, “Discovery of Clinical Candidate 2-(4-(2-((1 H-Benzo[ d]imidazol-2-yl)thio)ethyl)piperazin-1-yl)- N-(6-methyl-2,4-bis(methylthio)pyridin-3-yl)acetamide Hydrochloride [K-604], an Aqueous-Soluble Acyl-CoA:Cholesterol O-Acyltransferase-1 Inhibitor” (J Med Chem, 2018).
Active and inactive are the calls of the source. The rule behind the calls is not given here.

What was measured:
Hamster [1] = assay: Antiatherosclerotic activity in Bio F1B hamster model of diet-induced atherosclerosis assessed as reduction in CE to FC ratio in intestine at 0.3 to 10 mg/kg/day added to chow pellets; type: functional, organism-based; settings: Cricetinae
Hamster [2] = assay: Antiatherosclerotic activity in cholesterol fed F1B hamster model of diet-induced atherosclerosis assessed as reduction in lipid accumulation areas at 10 mg/kg; type: functional, Cricetinae, Bio F1B; parameters: scale not given: the % may be the effect or the level left
Hamster [3] = assay: Antiatherosclerotic activity in Bio F1B hamster model of diet-induced atherosclerosis assessed as reduction in CE to FC ratio in liver at 0.3 to 10 mg/kg/day added to chow pellets; type: functional, organism-based; settings: Cricetinae
Hamster [4] = assay: Antiatherosclerotic activity in Bio F1B hamster model of diet-induced atherosclerosis assessed as reduction in total plasma cholesterol at 0.3 to 10 mg/kg/day added to chow pellets relative to control; type: functional, organism-based; settings: Cricetinae
Summary of the method: (§1)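 Male Bio F1B hamsters (8 weeks old) were fed CE-2 chow with 0.3% cholesterol and 10% coconut oil for 10 weeks, with compound mixed into the chow (n=7 per dose; reference group n=6). Plasma TC was measured by enzymatic kit. Aorta was perfusion-fixed with 4% paraformaldehyde under pentobarbital anaesthesia, opened and stained with oil red O, and lipid area was measured by image analysis. Results are % of control ± SD, analysed by Dunnett's test.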

Hamster [5] = assay: Antiatherosclerotic activity in cholesterol fed F1B hamster model of diet-induced atherosclerosis assessed as reduction in lipid accumulation areas at 30 mg/kg; type: functional, Cricetinae, Bio F1B; parameters: scale not given: the % may be the effect or the level left
Hamster [6] = assay: Antiatherosclerotic activity in cholesterol fed F1B hamster model of diet-induced atherosclerosis assessed as reduction in lipid accumulation areas at 3 mg/kg; type: functional, Cricetinae, Bio F1B; parameters: scale not given: the % may be the effect or the level left
Hamster [7] = assay: Toxicity in Bio F1B hamster model of diet-induced atherosclerosis assessed as reduction in CE to FC ratio in adrenal gland at 0.3 to 10 mg/kg/day added to chow pellets; type: organism-based; settings: cricetinae, in vivo, po
Hamster [8] = assay: Antiatherosclerotic activity in Bio F1B hamster model of diet-induced atherosclerosis assessed as reduction in lipid accumulation areas in aortic arch at 0.3 to 10 mg/kg/day added to chow pellets by oil red O staining based assay relative to control; type: functional, organism-based; settings: Cricetinae; summary of the method: as §1
[9] = Toxicity in rabbit; type: organism-based, Oryctolagus cuniculus; settings: in vivo
Summary of the method: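 Preliminary adrenal toxicity test in male rabbits (four per group) given a single intravenous injection. Adrenal glands were examined 24 h after dosing for necrosis of zona fasciculata cells. The read-out was the number of animals affected per group. PD-132301-2 served as the positive control.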

Which results are given for CC(C)c1cc(C(C)C)c(CC(=O)NS(=O)(=O)Oc2c(C(C)C)cccc2C(C)C)c(C(C)C)c1 [AVASIMIBE]?
Activity (Hamster [1]): Active; Activity (Hamster [2]): 86%; Activity (Hamster [3]): Active; Activity (Hamster [4]): Active; Activity (Hamster [5]): 93%; Activity (Hamster [6]): 68%; Activity (Hamster [7]): Non-Toxic; Activity (Hamster [8]): Active; NOAEL [9]: 5 mg/kg
